pIC50, pKi: −log10 of the molar value. In brackets after ≈: the same amount, converted by molar mass. Activity calls are given as the source filed them. The rule behind the calls is not given here.
Tests used:
Vero = experiment: Cytotoxicity against african green money Vero cells after 48 hrs by MTT assay; type: cell-based; conditions: Chlorocebus sabaeus
[1] = test system: Mycobacterium tuberculosis; experiment: Antitubercular activity against Mycobacterium tuberculosis H37Rv in iron-replete GAST medium after 10 to 14 days by broth dilution method; type: functional
Outline: (§1)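 MIC99 by broth microdilution in quadruplicate in GAST, either iron-deficient or supplemented with 200 µM FeCl3. Compounds were added from DMSO stocks, with DMSO-treated controls. Inoculum was 10⁴-10⁵ cells/assay, incubation 37 °C for 10-14 days, and growth read as OD620. MIC99 is the lowest concentration completely inhibiting observable growth.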

[2] = test system: Mycobacterium tuberculosis; experiment: Antitubercular activity against Mycobacterium tuberculosis H37Rv in iron-deficient GAST medium after 10 to 14 days by broth dilution method; type: functional; outline: as §1
[3] = target: T1, Salicyl-AMP ligase / salicyl-S-ArCP synthetase (Mycobacterium tuberculosis, UniProt P71716); experiment: Inhibition of Mycobacterium tuberculosis recombinant MbtA expressed in Escherichia coli by ATP-PPi exchange assay; conditions: read-out: Ki(app)
T1 sequence (P71716 whole entry): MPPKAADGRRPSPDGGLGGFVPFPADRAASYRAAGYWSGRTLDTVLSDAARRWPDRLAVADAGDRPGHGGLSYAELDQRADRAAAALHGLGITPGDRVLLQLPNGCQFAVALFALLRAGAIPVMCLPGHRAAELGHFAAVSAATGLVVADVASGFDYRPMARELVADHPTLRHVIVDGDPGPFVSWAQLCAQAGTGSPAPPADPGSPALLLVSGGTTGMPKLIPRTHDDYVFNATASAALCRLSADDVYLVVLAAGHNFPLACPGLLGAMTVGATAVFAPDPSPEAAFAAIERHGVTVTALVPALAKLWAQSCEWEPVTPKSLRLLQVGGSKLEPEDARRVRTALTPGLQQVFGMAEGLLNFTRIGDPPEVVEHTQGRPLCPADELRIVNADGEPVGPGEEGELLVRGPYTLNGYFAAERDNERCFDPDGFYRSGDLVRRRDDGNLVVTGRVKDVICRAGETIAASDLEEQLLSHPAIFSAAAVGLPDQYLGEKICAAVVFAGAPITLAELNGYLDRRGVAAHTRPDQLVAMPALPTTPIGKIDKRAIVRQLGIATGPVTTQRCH

[4] = test system: Mycobacterium tuberculosis; experiment: Ratio of MIC99 for Mycobacterium tuberculosis H37Rv in iron-replete GAST medium to MIC99 for Mycobacterium tuberculosis H37Rv in iron-deficient GAST medium; type: functional
[5] = Therapeutic index, ratio of IC50 for african green money Vero cells to MIC99 for Mycobacterium tuberculosis H37Rv; type: cell-based; conditions: monkey
Oryctolagus cuniculus = species on record: Oryctolagus cuniculus; experiment: Inhibition of protein synthesis in T7 coupled rabbit reticulocyte system by luciferase based translation assay; type: functional

CC(C)CNc1ncnc2c1ncn2[C@@H]1O[C@H](COS(=O)(=O)NC(=O)c2ccccc2O)[C@@H](O)[C@H]1O
pIC50 (Vero): < 4.00 | MIC99 [1]: > 100 µM | MIC99 [2]: > 100 µM | pKi [3]: 5.94

CCNc1ncnc2c1ncn2[C@@H]1O[C@H](COS(=O)(=O)[N-]C(=O)c2ccccc2O)[C@@H](O)[C@H]1O.[Na+]
pIC50 (Vero): < 4.00 | MIC99 [1]: 1.56 µM | MIC99 [2]: 0.39 µM | Ratio [4]: 4 | pKi [3]: 8.36

Nc1nc(-c2ccc(-c3ccccc3)cc2)nc2c1ncn2[C@@H]1O[C@H](COS(=O)(=O)NC(=O)c2ccccc2O)[C@@H](O)[C@H]1O
pIC50 (Vero): < 4.00 | MIC99 [1]: > 50 µM | MIC99 [2]: 25 µM (≈ 15.5 µg/mL) | pKi [3]: 9.00

O=C(NS(=O)(=O)OC[C@H]1O[C@@H](n2cnc3c(=O)[nH]cnc32)[C@H](O)[C@@H]1O)c1ccccc1O
pIC50 (Vero): < 4.00 | MIC99 [1]: > 100 µM | MIC99 [2]: > 100 µM | pKi [3]: 6.10

[N-]=[N+]=Nc1nc2c(N)ncnc2n1[C@@H]1O[C@H](COS(=O)(=O)NC(=O)c2ccccc2O)[C@@H](O)[C@H]1O
pIC50 (Vero): < 4.00 | MIC99 [1]: > 50 µM | MIC99 [2]: > 50 µM | pKi [3]: 4.37

O=C(NS(=O)(=O)OC[C@H]1O[C@@H](n2cnc3c(NCc4ccccc4)ncnc32)[C@H](O)[C@@H]1O)c1ccccc1O
pIC50 (Vero): < 4.00 | MIC99 [1]: > 100 µM | MIC99 [2]: > 100 µM | pKi [3]: 5.08

CCN(CC)CC.Nc1ncnc2c1ccn2[C@@H]1O[C@H](COS(=O)(=O)NC(=O)c2ccccc2O)[C@@H](O)[C@H]1O
pIC50 (Vero): < 4.00 | MIC99 [1]: 50 µM | MIC99 [2]: 6.25 µM | Ratio [4]: 8 | pKi [3]: 7.61

CNc1ncnc2c1ncn2[C@@H]1O[C@H](COS(=O)(=O)[N-]C(=O)c2ccccc2O)[C@@H](O)[C@H]1O.[Na+]
pIC50 (Vero): < 4.00 | MIC99 [1]: 1.56 µM | MIC99 [2]: 0.39 µM | Ratio [4]: 4 | pKi [3]: 8.80

CCN(CC)CC.Nc1nc(Nc2ccccc2)nc2c1ncn2[C@@H]1O[C@H](COS(=O)(=O)NC(=O)c2ccccc2O)[C@@H](O)[C@H]1O
pIC50 (Vero): < 4.00 | selectivity ratio [5]: > 2000 | MIC99 [1]: 0.39 µM | MIC99 [2]: 0.049 µM | Ratio [4]: 8 | pKi [3]: 9.03

CCN(CC)CC.O=C(NS(=O)(=O)OC[C@H]1O[C@@H](n2cnc3c(NC4CC4)ncnc32)[C@H](O)[C@@H]1O)c1ccccc1O
pIC50 (Vero): < 4.00 | MIC99 [1]: 6.25 µM | MIC99 [2]: 0.098 µM | Ratio [4]: 64 | pKi [3]: 8.73

CC(C)Nc1ncnc2c1ncn2[C@@H]1O[C@H](COS(=O)(=O)[N-]C(=O)c2ccccc2O)[C@@H](O)[C@H]1O.[Na+]
pIC50 (Vero): < 4.00 | MIC99 [1]: > 100 µM | MIC99 [2]: 25 µM | Ratio [4]: >4 | pKi [3]: 8.15

Nc1ncnc2c1nc(Br)n2[C@@H]1O[C@H](COS(=O)(=O)NC(=O)c2ccccc2O)[C@@H](O)[C@H]1O
pIC50 (Vero): < 4.00 | MIC99 [1]: > 50 µM | MIC99 [2]: > 50 µM | pKi [3]: 5.69

O=C(NS(=O)(=O)OC[C@H]1O[C@@H](n2cnc3c(NC4CCC4)ncnc32)[C@H](O)[C@@H]1O)c1ccccc1O
pIC50 (Vero): < 4.00 | MIC99 [1]: > 100 µM | MIC99 [2]: > 100 µM | pKi [3]: 6.91

CN(C)c1ncnc2c1ncn2[C@@H]1O[C@H](COS(=O)(=O)NC(=O)c2ccccc2O)[C@@H](O)[C@H]1O
pIC50 (Vero): < 4.00 | MIC99 [2]: 50 µM (≈ 24.7 µg/mL) | pKi [3]: 6.42

CCN(CC)CC.Nc1nc(C#Cc2ccccc2)nc2c1ncn2[C@@H]1O[C@H](COS(=O)(=O)NC(=O)c2ccccc2O)[C@@H](O)[C@H]1O
pIC50 (Vero): < 4.00 | selectivity ratio [5]: > 2000 | MIC99 [1]: 0.39 µM | MIC99 [2]: 0.049 µM | Ratio [4]: 8 | pKi [3]: 9.40

Nc1ncnc2c1ncn2[C@@H]1O[C@H](COS(N)(=O)=O)[C@@H](O)[C@H]1O
Activity (Oryctolagus cuniculus): Active

Nc1nc(-c2ccccc2-c2ccccc2)nc2c1ncn2[C@@H]1O[C@H](COS(=O)(=O)NC(=O)c2ccccc2O)[C@@H](O)[C@H]1O
pIC50 (Vero): < 4.00 | MIC99 [1]: > 50 µM | MIC99 [2]: > 50 µM | pKi [3]: 7.33

CCCNc1ncnc2c1ncn2[C@@H]1O[C@H](COS(=O)(=O)NC(=O)c2ccccc2O)[C@@H](O)[C@H]1O.CCN(CC)CC
pIC50 (Vero): < 4.00 | MIC99 [1]: 1.56 µM | MIC99 [2]: 0.39 µM | Ratio [4]: 4 | pKi [3]: 8.46

Nc1ncnc2c1nc(N)n2[C@@H]1O[C@H](COS(=O)(=O)NC(=O)c2ccccc2O)[C@@H](O)[C@H]1O
pIC50 (Vero): < 4.00 | MIC99 [1]: > 50 µM | MIC99 [2]: > 50 µM | pKi [3]: 3.74

CCN(CC)CC.Nc1cccc2c1ccn2C1CC(COS(=O)(=O)NC(=O)c2ccccc2O)[C@@H](O)[C@H]1O (single isomer, unassigned)
pIC50 (Vero): < 4.00 | MIC99 [1]: 50 µM | MIC99 [2]: 6.25 µM | Ratio [4]: 8 | pKi [3]: 7.70

Nc1nc(-c2ccccc2)nc2c1ncn2[C@@H]1O[C@H](COS(=O)(=O)NC(=O)c2ccccc2O)[C@@H](O)[C@H]1O
pIC50 (Vero): < 4.00 | MIC99 [1]: 0.39 µM (≈ 0.212 µg/mL) | MIC99 [2]: 0.049 µM (≈ 0.0266 µg/mL)

Nc1nc(-c2cccc(-c3ccccc3)c2)nc2c1ncn2[C@@H]1O[C@H](COS(=O)(=O)NC(=O)c2ccccc2O)[C@@H](O)[C@H]1O
pIC50 (Vero): < 4.00 | MIC99 [1]: > 50 µM | MIC99 [2]: 25 µM (≈ 15.5 µg/mL) | pKi [3]: 8.85

O=C(NS(=O)(=O)OC[C@H]1O[C@@H](n2cnc3c(NC4CCCC4)ncnc32)[C@H](O)[C@@H]1O)c1ccccc1O
pIC50 (Vero): < 4.00 | MIC99 [1]: > 100 µM | MIC99 [2]: > 100 µM | pKi [3]: 5.03

CCN(CC)CC.Nc1nc(I)nc2c1ncn2[C@@H]1O[C@H](COS(=O)(=O)NC(=O)c2ccccc2O)[C@@H](O)[C@H]1O
pIC50 (Vero): < 4.00 | MIC99 [1]: 3.12 µM | MIC99 [2]: 0.19 µM | Ratio [4]: 16 | pKi [3]: 8.52
